Compound activity as filed in PubChem.
HKDC1 inh: blocks human hexokinase HKDC1 activity. Q2TB90. recombinant HKDC1, G6PDH/diaphorase resazurin coupled fluorescence. inhibition, % at 20 µM. 0.16% of 340,000 active. AID 493160;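 active = inhibition above about 35% when tested at 20 µM, limit read from the data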
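Test system: HK5 enzyme. Quantity: 5 µg/mL HK5 final. Reagent: glucose and ATP substrates. Schedule: 90 min reaction incubation at room temperature, dark. Technique: resazurin-to-resorufin fluorescence via G6PDH and diaphorase coupling, 525/613 nm. Control set: DMSO wells with and without enzyme mix.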
PfGluPho inh: PfG6PD (Plasmodium falciparum) enzyme inhibition. PfGluPho enzyme, NADPH resazurin-diaphorase fluorescence. inhibition, % at 20 µM. 0.78% of 350,000 active;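 active = inhibition reaching at least a set limit at 20 µM in the primary screen, cut at about 59% in these data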
A3G deaminase: inhibitors of human APOBEC3G DNA deaminase; Q9HC16; 0.28% of 330,000 active; inhibition, % at 20 µM; recombinant A3G, ssDNA deamination FAM/TAMRA fluorescence; AID 493012;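 active = inhibition of at least 40% at 20 µM, with no more than 30% in the related APOBEC3A deaminase screen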
hiPSC survival: hiPSC single-cell survival enhancement; 0.044% of 360,000 active; survival enhancement, % at 20 µM; ATPlite luminescence; 100% = ROCK inhibitor wells, 0% = DMSO; AID 602274; in the data active = survival enhancement above about 18%;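 also: cells exposed to compounds for 16 hours before the ATP read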
APOBEC3A inh: blocks human APOBEC3A ssDNA deamination; recombinant A3A, FAM/TAMRA ssDNA deamination fluorescence; 0.41% of 330,000 active; AID 493011; P31941; inhibition, % at 20 µM;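 active = at least 40% inhibition at 20 µM here, with at most 30% in a related deaminase screen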
Target sequence (P31941 whole entry, looked up): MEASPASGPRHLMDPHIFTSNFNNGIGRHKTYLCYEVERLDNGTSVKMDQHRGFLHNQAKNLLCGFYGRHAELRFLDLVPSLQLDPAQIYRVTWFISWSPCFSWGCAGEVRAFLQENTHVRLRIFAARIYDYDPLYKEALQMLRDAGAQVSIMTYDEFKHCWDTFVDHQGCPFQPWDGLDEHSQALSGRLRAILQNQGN
APOBEC3G confirm: confirmation of human APOBEC3G DNA deaminase inhibitors | shares compounds with A3G deaminase | recombinant A3G ssDNA deaminase, UDG/FAM-TAMRA fluorescence | inhibition, % at 20 µM | 72% of 890 active | AID 493152;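 active = inhibition reaching a set limit in any replicate at 20 µM, the limit being 80% of the first screen's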
UDG A3G counter: inhibits E. coli UDG, flagging false APOBEC3G inhibitors. shares compounds with A3G deaminase. UDG counterscreen, FAM/TAMRA oligo fluorescence. inhibition, % at 20 µM. 710 tested, under 10 active. AID 504715;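 active = compounds giving 40% or more inhibition at 20 µM in any one of the three replicates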;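 also: inhibitors lower the FAM signal released by uracil excision and alkaline cleavage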
Target sequence (P12295 whole entry, looked up): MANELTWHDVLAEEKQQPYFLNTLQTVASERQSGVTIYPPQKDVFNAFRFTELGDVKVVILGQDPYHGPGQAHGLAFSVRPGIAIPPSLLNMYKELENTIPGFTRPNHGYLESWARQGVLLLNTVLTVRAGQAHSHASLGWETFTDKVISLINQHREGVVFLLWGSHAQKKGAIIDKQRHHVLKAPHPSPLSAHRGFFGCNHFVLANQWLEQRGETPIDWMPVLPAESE
PfGluPho conf: PfG6PD inhibition, single-dose confirmed. shares compounds with PfGluPho inh. recombinant PfGluPho, NADPH-diaphorase-resazurin fluorescence. inhibition, % at 20 µM. 34% of 2,400 active;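 active = inhibition of at least 50% at 20 µM in any single replicate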
Diaph ctr 10uM: counter-screen for P. falciparum G6PD inhibitors: diaphorase inhibitors, oxidizers; shares compounds with PfGluPho inh; diaphorase-coupled resazurin reduction, fluorescence, NADPH 10 uM; inhibition, % at 20 µM; 39% of 820 active; AID 504862;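 active = average inhibition reaching 50% or more with the compound at 20 µM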;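 also: resorufin red fluorescence formed as diaphorase reduces resazurin using NADPH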
Diaph ctr 30uM: counter-screen for P. falciparum G6PD inhibitors: diaphorase inhibitors, oxidizers. shares compounds with PfGluPho inh. Diaphorase/resazurin coupled assay, resorufin fluorescence, 30 uM NADPH. inhibition, % at 20 µM. 29% of 820 active;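 active = inhibition averaging 50% or more, tested at 20 µM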
Hits are given with their value; . = inactive; / = not tested or not shown. The list is not random: actives were taken first. Their share in the collection is about 1.4%.

SMILES | HKDC1 inh | PfGluPho inh | A3G deaminase | hiPSC survival | APOBEC3A inh | APOBEC3G confirm | UDG A3G counter | PfGluPho conf | others
O=C(CNC(c1ccccc1)c1ccccc1)Nc1ccccc1F | . | . | . | . | . | / | / | /
CC1(CCc2ccccc2)NC(=S)N(c2ccc(Cl)cc2)N1 (stereo not drawn) | . | . | 57 | . | . | . | / | /
Cc1ccc(Cn2c(=S)[nH]c3ccc(N4CCOCC4)cc3c2=O)o1 | . | . | 59 | . | . | 76 | / | /
NS(=O)(=O)c1ccc(CCNC(=O)c2ccc(NS(=O)(=O)c3ccc4[nH]c(=O)[nH]c4c3)cc2)cc1 | . | . | . | . | . | / | / | /
N=C1/C(=C\c2ccc(-c3cccc(Cl)c3)o2)C(=O)N=C2SC=C(c3ccccc3)N12 | . | . | . | . | . | / | / | /
CN(C)c1ccc(-c2csc(C(C)(O)c3cccc(F)c3)n2)cc1 (stereo not drawn) | / | / | / | . | / | / | / | /
Cc1cccc(NS(=O)(=O)c2csc(C(N)=O)c2)c1C | . | . | . | . | . | / | / | /
NS(=O)(=O)c1ccc(O)c(NC(=O)c2ccc([N+](=O)[O-])o2)c1 | . | 78 | 64 | . | . | 28 | . | .
O=C(CCCN1C(=O)/C(=C\c2cccc(Br)c2)SC1=S)Nc1ccc(C(=O)O)cc1 | / | . | / | . | / | / | / | /
COC(=O)c1c(-c2ccc(C(C)(C)C)cc2)csc1NC(=O)C1C2CCC(O2)C1C(=O)O (stereo not drawn) | . | 69.5 | 58.2 | . | . | 23.8 | . | .
CC(C)OC(=O)c1ccc(NC(=O)c2cccc(-n3cnnn3)c2)cc1 | . | . | . | . | . | / | / | /
Nc1ccc(C(=O)O)c(O)c1 | . | . | . | . | . | / | / | /
O=C(/N=C1\NC(=O)C(F)(C(F)(F)F)S1)NC1CCCCC1 (stereo not drawn) | . | 73.4 | 49.7 | . | . | 47.6 | . | .
CN1CCN(c2ccc(Cl)cc2NC(=O)C2COc3ccccc3O2)CC1 (stereo not drawn) | . | . | . | . | . | / | / | /
Cc1cc(C)c2c(=O)n(CC(=O)N3CCC(N4CCCCC4)CC3)sc2n1 | . | 80.2 | 49.3 | . | . | 81.8 | . | 62.7 | Diaph ctr 10uM=.;Diaph ctr 30uM=.
CC(C)Cc1ccc(CN2CCCC(NC(=O)CSc3nncn3C)C2)cc1 (stereo not drawn) | / | / | . | . | . | / | / | /
CCC(C)(C)c1nnc(NC(=O)C2CCN(C(=O)c3ccco3)CC2)s1 | . | 79.3 | 67.3 | . | . | 80.5 | . | 61.1 | Diaph ctr 10uM=.;Diaph ctr 30uM=.
COc1ccc(Cc2n[nH]c(=S)n2C)cc1Br | . | . | 42 | . | . | 54 | . | /
S=c1[nH]nc(-c2cc(-c3ccccc3)n[nH]2)n1/N=C/c1cccc(Cl)c1 | . | . | 53 | . | . | . | . | /
NS(=O)(=O)c1ccc(N2CCOCC2)c(C(=O)NCc2ccc3c(c2)OCO3)c1 | . | . | . | . | . | / | / | /
S=C(c1ccc(Br)cc1)N1CCN(Cc2ccccc2)CC1 | . | 60 | 40 | . | . | . | / | .
Cc1noc(C)c1S(=O)(=O)Nc1ccc2c(c1)C(=O)N([C@H](C)CO)C[C@H](C)[C@@H](CN(C)C(=O)Nc1ccc3c(c1)OCO3)O2 | . | . | . | . | . | / | / | /
Cc1ccc(OC2CCN(C(=O)[C@H]3O[C@@H](n4cnc5c(N)ncnc54)[C@H](O)[C@@H]3O)CC2)cc1 | / | / | / | . | / | / | / | /
CCCOC(=O)c1c(NC(=O)C2CCCO2)sc(C(=O)OC)c1C (stereo not drawn) | . | 59 | 41 | . | . | 48 | . | .
CCOc1ccc(C(=S)NC2CCCCC2)cc1OC | . | 62 | 58 | . | . | 50 | . | .
